Source: PubChem (Broad Institute)
This is a sample that favours compounds with a hit; in the whole collection about 3.5% have one here.
ERAP1 HTS inh – inhibitors of human ERAP1 aminopeptidase. Q9NZ08. recombinant ERAP1, Leu-AMC fluorescence, 60 min. inhibition, % at 10.7 µM. actives 0.15% (n = 340,000). AID 652197;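 active means mean replicate inhibition of at least 30%, or all replicates individually reaching that 30% level; inactive means mean below 30% and not every replicate reaching it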;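 further: 0% = neutral control wells and 100% = L-leucinethiol positive control wells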
Target sequence (Q9NZ08 whole entry, looked up): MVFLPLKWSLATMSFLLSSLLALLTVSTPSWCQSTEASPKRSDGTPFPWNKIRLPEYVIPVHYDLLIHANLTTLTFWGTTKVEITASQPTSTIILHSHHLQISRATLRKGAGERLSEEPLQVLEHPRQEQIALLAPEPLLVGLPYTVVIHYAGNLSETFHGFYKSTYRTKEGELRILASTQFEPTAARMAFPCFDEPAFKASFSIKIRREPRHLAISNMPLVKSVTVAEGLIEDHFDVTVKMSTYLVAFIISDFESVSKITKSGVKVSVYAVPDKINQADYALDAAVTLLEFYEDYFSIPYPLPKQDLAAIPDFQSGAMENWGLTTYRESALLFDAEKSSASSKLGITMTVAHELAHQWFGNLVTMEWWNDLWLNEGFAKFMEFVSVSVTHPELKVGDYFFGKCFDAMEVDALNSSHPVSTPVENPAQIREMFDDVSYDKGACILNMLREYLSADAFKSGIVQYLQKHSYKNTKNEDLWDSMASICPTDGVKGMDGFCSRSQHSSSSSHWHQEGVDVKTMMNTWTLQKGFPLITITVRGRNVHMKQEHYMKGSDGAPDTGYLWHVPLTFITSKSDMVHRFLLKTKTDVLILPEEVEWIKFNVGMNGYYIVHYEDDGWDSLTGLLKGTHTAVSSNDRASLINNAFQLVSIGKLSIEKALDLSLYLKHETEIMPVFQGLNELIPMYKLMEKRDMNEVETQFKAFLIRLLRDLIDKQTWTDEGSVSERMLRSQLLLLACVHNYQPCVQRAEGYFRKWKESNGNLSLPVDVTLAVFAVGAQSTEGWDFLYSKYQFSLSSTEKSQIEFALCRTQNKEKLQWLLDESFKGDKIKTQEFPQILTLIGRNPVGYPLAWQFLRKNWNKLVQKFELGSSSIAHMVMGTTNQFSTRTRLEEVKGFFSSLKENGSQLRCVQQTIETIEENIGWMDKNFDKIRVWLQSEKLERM
Wnt act – activates Wnt/beta-catenin signaling in a reporter cell assay. actives 1.2% (n = 300,000). activator, plate reader. activation, % at 9.35 µM; in the data active means activation above about 30%, passing the limit was not always enough; inconclusive means no clear call, values can overlap the other calls;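 further: 0% = neutral control wells and 100% = positive control wells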
MITF TRPM1 HTS – MITF TRPM1 promoter activation in melanoma cells; SK-MEL-5 TRPM1-promoter luciferase, 24 h; % of positive control, neutral wells = 0; activation, % at 12.5 µM; actives 0.75% (n = 300,000); AID 588334;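 active means mean activation of at least 80% with every replicate also reaching 80%; inconclusive means mean reaches 80% but some replicate falls short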;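 further: 0% = neutral control wells and 100% = parthenolide positive control wells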
Cneo AK release – causes C. neoformans cell lysis; adenylate kinase release luminescence, 4 h; normalised: neutral wells 0, clomiphene wells 100; actives 0.2% (n = 360,000); lysis activity, % at 15 µM; AID 651654;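 active means mean lysis activity across replicates of at least 80%, whatever share of replicates individually reach that level; inactive means mean lysis activity below 80%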
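Assay system: C. neoformans cells. Amount: yeast cell density of 5 × 10^6 cells/mL. Technique: AK luminescence. Buffer or medium: YPD. Times: static 4 h at 37 °C with compound, 1 h detection. Dosing: single-point compound dose. Read-out: lysis from increased AK signal.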
HIV Env fusion – blocks HIV Env-driven cell-cell fusion; HeLa-JRFL Env/CEM21 cell fusion, luciferase; AID 651610; actives 1.1% (n = 360,000); inhibition, % at 12.3 µM;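 active means mean replicate inhibition score of at least 50 and every replicate individually at or above 50; inconclusive means only one of the two criteria met; inactive means mean below 50 and not all replicates reaching 50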;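 further: 0% = plate neutral controls and 100% = maraviroc near 300 nM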
esBAF inh – SWI/SNF esBAF complex inhibition; AID 602393; reporter increase, % at 12.5 µM; actives 2% (n = 350,000); mouse ES cells, Bmi1-luciferase knock-in reporter, 24 h; 100% = twice the neutral-well signal; in the data active means activation above about 40%; inconclusive means no clear call, values can overlap the other calls;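 further: 0% = median of the plate's neutral control wells and 100% = double that signal; a rise in the Bmi1 reporter signal indicates esBAF inhibition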
* = called active by the depositor; ? = inconclusive; . = not tested or not shown; [ ] = dose if it differs, or a comment.

SMILES | ERAP1 HTS inh | Wnt act | MITF TRPM1 HTS | Cneo AK release | HIV Env fusion | esBAF inh
C[C@H](CO)N1C[C@H](C)[C@H](CN(C)Cc2ccc(Cl)c(Cl)c2)OCc2ccccc2-c2ccccc2C1=O | -5 | . | . | . | . | .
Cc1ccc([N+](=O)[O-])cc1NC(=O)C(Sc1ccccc1)c1ccccc1 (stereo unspecified) | . | . | -4 | . | 67* | .
C[C@H]1CN([C@@H](C)CO)C(=O)c2cc(NC(=O)Cn3cnnn3)ccc2O[C@@H]1CN(C)C(=O)NC1CCCCC1 | 11 | . | . | 0 | . | -2
C[C@H](CO)N1C[C@H](C)[C@H](CN(C)Cc2ccc(C(F)(F)F)cc2)Oc2ccc(NC(=O)Cn3cnnn3)cc2CC1=O | 1 | . | . | 1 | 7[16.7 µM] | 1
Brc1ccccc1-n1nnc(-c2cnc3ccccc3c2)n1 | -2 | 43* | 44 | -9 | -140 | ?
C[C@H]1CCCCO[C@@H](CN(C)C(=O)Nc2ccc(C(F)(F)F)cc2)[C@@H](C)CN([C@@H](C)CO)C(=O)c2cc(NS(=O)(=O)c3ccc(F)cc3)ccc2O1 | -2 | . | . | 9 | 61*[16.7 µM] | -4
O=C(NCc1nc(-c2ccccc2)no1)c1cccs1 | 0 | -3 | 6 | 2 | . | -3
COCc1cn(CC[C@@H]2CC[C@@H](NC(=O)CCN3CCCCC3)[C@@H](CO)O2)nn1 | -12 | . | . | 1 | 2[16.7 µM] | 1
COCC(=O)N1CC2(C1)[C@H](c1ccc(-c3ccccc3)cc1)[C@H](CO)N2C(=O)COC | 0 | . | . | . | . | .
C[C@@H]1CN([C@@H](C)CO)C(=O)c2cccc(NC(=O)Nc3ccc(C(F)(F)F)cc3)c2O[C@H]1CN(C)Cc1ccc(Oc2ccccc2)cc1 | -3 | . | . | -1 | 69*[16.7 µM] | 6
CCC(=O)N1CC(=O)N2[C@@H](CO)[C@@H](c3ccc(C#CC(C)C)cc3)[C@@H]2C1 | 0 | . | . | . | . | .
O=C(NCC[C@H]1CC[C@H](NS(=O)(=O)c2cccc(Cl)c2)[C@@H](CO)O1)c1cnccn1 | -1 | . | . | 2 | 29[16.7 µM] | -1
CCCC(=O)Nc1ccc(C(=O)COC(=O)C2=COCCO2)cc1 | 3 | 11 | 16 | . | -12 | .
Cc1cccc(NC(=O)Nc2cccc(C#N)c2)n1 | 1 | 8 | 44 | -1 | -2 | 50*
C[C@H](CO)N1C[C@H](C)[C@H](CN(C)Cc2ccccn2)Oc2cc(C3=CCCC3)ccc2S1(=O)=O | 3 | . | . | 0 | . | 3
COc1ccccc1/C=C/C=N/NC(=O)c1cnccn1 | 0 | 0 | 57 | . | -12 | .
C=CCN(C(=O)C1CC(=O)N(C2CCCC2)C1)c1nc(-c2ccc(S(C)(=O)=O)cc2)cs1 (stereo unspecified) | 0 | 15 | 46 | 4 | 1 | 54*
COc1cccc(-c2nc3sc4c(c3c(=O)[nH]2)CCCCC4)c1 | . | . | 114* | -1 | -305 | .
O=C(Nc1ccc2nn(-c3ccccc3)nc2c1)c1cccnc1 | . | -2 | 69 | -1 | . | 53*
CN(Cc1ccccn1)C(=O)c1ccc2nc(Cc3cccc(Cl)c3)oc2c1 | -3 | 0 | 16 | 0 | 2 | .
C(=N\Nc1nc2ccccc2[nH]1)/c1cccs1 | . | 51* | 58 | 0 | -150 | 67*
C[C@H]1CN([C@@H](C)CO)S(=O)(=O)c2ccc(-c3ccc(C(=O)N(C)C)cc3)cc2O[C@@H]1CN(C)Cc1ccccc1C(=O)O | -4 | . | . | -1 | -28[16.7 µM] | -1
O=C(CSC1CN(C(c2ccccc2)c2ccccc2)C1)N/N=C/c1ccc(Cl)cc1Cl | 4 | -2 | 5 | . | 65* | -2
COc1cc(OC)cc(C(=O)Nc2cccc3c2CCCC3)c1 | -3 | 0 | -5 | -1 | 28 | -2
Cc1cc(Cl)c(S(=O)(=O)N2CCCC2)cc1OCC(=O)NC1CCCCC1 | . | -5 | -15 | 0 | 78* | 3
Cn1c(CCNC(=O)c2ccco2)nc2cc(NC(=O)c3ccccc3)ccc21 | -1 | 32* | 89* | 13 | -17 | 46*
CC(C)Cc1cc(C(=O)Nc2c(F)cc(F)cc2Br)no1 | 6 | -3 | 36 | 1 | -8 | 11
CCN(CC)S(=O)(=O)c1ccc(C(=O)Nc2cc3oc4ccccc4c3cc2OC)cc1 | . | . | 5 | . | 0 | .
Cn1c(/C(C#N)=C(\O)c2ccc([N+](=O)[O-])s2)nc2ccccc21 | 1 | 5 | 12 | 0 | -6 | 23
